Compound activity (PubChem)
Rows were chosen to be rich in hits. Some 2.1% of all compounds tested hit in one or more screens of this group.
cardiac RTF act = increases calcium sensitivity of human cardiac regulated thin filaments | activation, % at 7.2 µM | IANBD-labeled TnC RTF fluorescence at EC20 calcium; 0% EC20 calcium, 100% full calcium | 340,000 tested, 0.24% active | AID 493008 | P19429+P45379;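 active = activation above the mean over all tested compounds plus 3 SD, cut at about 30% in these data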;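 note: rise in fluorescence read as greater calcium sensitivity of cardiac thin filaments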
UCH37 DUB inh = blocks the human deubiquitinase UCH37; purified proteasome/UCH37, Ub-AMC cleavage fluorescence; inhibition, % (no concentration beside the values); 330,000 tested, 0.33% active;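 active = mean inhibition over replicate wells above about 20%, limit read from the data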;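 note: 0% = compound-free wells with enzyme and 100% = wells lacking proteasome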
Target sequence (Q9Y5K5 whole entry, looked up): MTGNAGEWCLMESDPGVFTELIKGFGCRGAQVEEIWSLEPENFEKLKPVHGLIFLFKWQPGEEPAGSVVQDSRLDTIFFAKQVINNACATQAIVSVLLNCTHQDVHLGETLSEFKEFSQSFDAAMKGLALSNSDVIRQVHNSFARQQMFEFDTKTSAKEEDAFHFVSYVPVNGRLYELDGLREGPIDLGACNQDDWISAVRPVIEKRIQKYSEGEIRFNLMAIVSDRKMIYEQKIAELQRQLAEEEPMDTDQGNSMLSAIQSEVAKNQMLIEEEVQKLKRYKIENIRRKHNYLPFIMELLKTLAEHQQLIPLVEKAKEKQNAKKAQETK
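Reagent: Ub-AMC substrate; assay system: Proteasome-associated human UCH37 deubiquitinase; controls: no-proteasome and no-compound wells; read-out: % inhibition of Ub-AMC cleavage fluorescence; timing: 30 min preincubation with enzyme, 25 min cleavage at room temperature; signal: AMC fluorescence from Ub-AMC cleavage, excitation 355 nm, emission 460 nm; buffer or medium: Tris-HCl pH 7.4 plus ovalbumin, ATP-MgCl2, DTT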
SUMO Mot1 rescue = SUMOylation pathway inhibition by Mot1-301 growth rescue | S. cerevisiae Mot1-301 growth rescue, ATP luminescence, 38.5C; percent above DMSO median, 100 means doubled | growth rescue, % at 18.8 µM | 320,000 tested, 1% active | AID 2716;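 active = every valid replicate shows activation above 250% relative to neutral control wells; inactive = the rest, any valid replicate at or below 250%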;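 note: OY570 slx delta 5 strain wells were the positive control but not used for scaling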
RTF Ca sens inh = cardiac RTF calcium desensitization; inhibition, % at 7.15 µM; 340,000 tested, 0.12% active; AID 493244; P19429+P45379; IANBD-labeled cardiac RTF, Ca2+ fluorescence;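 active = inhibition above the mean inhibition of all tested compounds plus 3 SD, cut at about 17% in these data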;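 note: assay run at fixed EC70 calcium of 1.6 mM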
ARNT-TACC3 inh = ARNT/TACC3 interaction disruption | Q9Y6A5 | AlphaScreen His-ARNT PAS-B/GST-TACC3 binding, luminescence; TACC3 fragment carries E629A point mutation | inhibition, % at 9.99 µM | 390,000 tested, 0.66% active;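 active = mean inhibition of replicates at least 50% and at least half of replicates each reaching 50%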;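 note: 0% = complete ARNT plus TACC3 wells and 100% = ARNT alone without TACC3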
Efflux pump mplx = blocks antifungal efflux pumps in multiplex yeast assay. S. cerevisiae Candida pump triplex, Nile Red efflux. inhibition, % at 10 µM. 330,000 tested, 0.44% active;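 active = plate passing quality check with inhibition over a set limit, or well fluorescence over plate mean plus 4 SD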;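 note: Nile Red retained in pooled yeast measured as flow cytometry median fluorescence; 0% = buffer negative control and 100% = Enniatin B positive control; higher means more Nile Red kept so more efflux inhibition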
The depositor's hits bear a star; / = not tested or not shown; + = active, no number.

SMILES	cardiac RTF act	UCH37 DUB inh	SUMO Mot1 rescue	RTF Ca sens inh	ARNT-TACC3 inh	Efflux pump mplx
O=C(C[C@H]1CC[C@@H](NC(=O)Nc2cc(F)ccc2F)[C@H](CO)O1)Nc1ccc(-c2ccccc2)cc1	/	/	/	/	48.4*	/
O=C(CSc1nnc(-c2ccccn2)o1)Nc1ccccc1	-0.1	1.5	8.2	-4.9	/	0.0
Brc1ccc(-c2csc(N3CCC(c4ccccc4)C3)n2)cc1 (stereo not drawn)	-1.4	1.4	22.5	-1.7	8.5	-0.2
CCN=c1scc(C)n1/N=C/c1ccc(O)c(O)c1O	-2.9	/	5.0	-0.9	79.5*	-0.1
CCc1cc(C)cc(OCCOc2ccccc2C=NNC(C)=O)c1	/	-1.6	/	/	/	/
COc1ccc(S(=O)(=O)NCc2ccc(C(=O)O)cc2)cc1	-1.2	4.8	7.8	-2.0	-9.6	-0.1
COc1ccc(C=NNC(=O)c2cccc(NC(C)=O)c2)c(C(=O)O)c1OC	/	5.4	/	/	/	/
COc1ccc(-n2nnnc2S(=O)(=O)CC(=O)N2CCCCC2)cc1	-6.9	4.5	485.6*	-2.7	-16.3	-0.2
CNC[C@@H]1Oc2cc(C#Cc3ccccn3)ccc2S(=O)(=O)N([C@H](C)CO)C[C@H]1C	/	/	/	/	45.6*	/
C[C@@H]1CN([C@H](C)CO)C(=O)Cc2cc(NC(=O)C3CC3)ccc2O[C@@H]1CN(C)Cc1ccc(Cl)c(Cl)c1	/	/	/	/	14.9	/
CC(=NNS(=O)(=O)c1ccc(Cl)c([N+](=O)[O-])c1)c1cc2ccccc2o1	/	4.5	/	/	/	/
ON=C(c1ccccc1)c1nccc2ccccc12	/	0.9	/	/	/	/
O=C(C=NNC(=O)c1ccc(Cl)cc1Cl)c1ccccc1	/	1.4	/	/	/	/
COC(=O)c1ccccc1-c1c2ccc(=N)cc-2oc2cc(N)ccc12	+	/	0.0	/	10.3	115.5*
CN(C)c1ccc2c(c1)[C@@H]1C[C@@H](CC(=O)NCc3cc(F)ccc3F)O[C@H](CO)[C@@H]1O2	/	/	/	/	+	/
O=S(=O)(N=C(Nc1ccccc1)C(F)(F)F)c1ccccc1	/	-1.1	/	/	/	/
O=c1[nH]c2ccccc2c(=O)n1Cc1ccco1	-7.0	21.3*	/	-10.7	/	0.3
CCC(C)NC(=S)Nc1ccccc1 (stereo not drawn)	0.8	7.6	/	-8.1	-8.4	/
S=c1[nH]nc(-c2cc(-c3ccccc3)n[nH]2)n1/N=C/C(Br)=C/c1ccccc1	/	/	538.9*	/	/	0.1
COc1cc(NC(C)CCCN)c2ncccc2c1 (stereo not drawn)	5.2	5.1	2.5	1.4	36.4*	-0.1
Cc1cccc[n+]1CC(=O)c1ccc(NC(=O)c2ccccc2)cc1	-0.6	5.2	316.5*	-10.0	0.9	0.0
O=C(O)c1ccc(NN=C2CCCc3ccccc32)cc1	/	22.2*	/	/	/	/
COc1ccc(-[n+]2c(C)cc(/C=C3\Sc4ccccc4N3C)cc2C)cc1	44.3*	23.7*	8.5	-55.2	/	0.1
O=C(NNc1cccc(Cl)c1)c1cccnc1Cl	1.6	1.8	343.9*	-7.5	-1.1	0.0
Cc1cc(C)n2nc(C(=O)NN=Cc3ccc(O)cc3)nc2n1	/	3.1	/	/	/	/
SMILES	cardiac RTF act	UCH37 DUB inh	SUMO Mot1 rescue	RTF Ca sens inh	ARNT-TACC3 inh	Efflux pump mplx
CON=Cc1c(C(=O)OC)nn(-c2ccccc2)c1Cl	/	1.3	/	/	/	/
CC(=NNC(=S)N1CCN(c2ccccn2)CC1)c1ccccn1	-5.8	/	/	-0.5	22.4	/
CCN1CCN(c2nc(-c3ccccn3)nc3ccccc23)CC1	-0.5	5.0	/	-7.2	46.0*	0.0
CCN1/C(=C/c2ccc3cc(C)ccc3[n+]2CC)Sc2cc(C)c(C)cc21	36.4*	10.6	/	-193.2	0.4	/
COCCNC(=O)c1onc(CSc2ccccn2)c1C(=O)NCCOC	-0.2	1.1	-0.5	-13.9	-5.6	-0.3
CCOC(=O)c1cnc(-n2nc(C)cc2C)nc1N1CCOCC1	1.5	2.5	201.0	-4.3	49.7*	-0.1
Clc1ccccc1-c1nc(C=NN2CCOCC2)c2ccccn12	/	7.2	/	/	/	/
Cc1ccc(C(=O)C[n+]2cc(-c3ccc(C)cc3)n3c2CCCCC3)cc1	-2.5	0.9	-13.1	-3.4	1.5	0.1
COCc1nc2sc3c(c2c(=O)[nH]1)CCCC3	10.7	0.2	481.1*	-4.4	-9.5	0.2
Cc1ccc(-c2cc(-c3ccccc3O)nc(NN=Cc3cccnc3)n2)cc1	/	1.4	/	/	/	/
CCn1c(SCC(=O)Nc2nc3ccccc3s2)nnc1-c1ccc(OC)cc1	-3.3	-0.3	343.4*	0.9	-2.8	0.1
CCN1C(=O)/C(=C2\SC(=S)N(NC(=O)c3ccccc3O)C2=O)c2ccccc21	0.3	2.8	-25.0	-1.8	64.6*	0.1
COC(=O)C[C@H]1CC[C@@H](NS(=O)(=O)c2ccc(OC)cc2)[C@@H](CO)O1	/	/	/	/	25.2	/
COc1ccc(N/C=C2\C(=O)CCc3c2oc2cc(Cl)c(O)c(Cl)c32)cc1	100.5*	10.3	0.6	-27.6	-0.6	0.2
Cn1ccnc1COc1ccc(C=NO)cc1	/	2.5	/	/	/	/
ON=Cc1ccc(OCc2ccccc2)c(Cl)c1	/	6.2	/	/	/	/
O=C1NC2=C(C(=O)CCC2)C(c2ccccc2Cl)N1 (stereo not drawn)	19.3	2.6	-4.4	-22.1	-37.1	-0.1
Cc1ccc(C(=O)N2CCN(c3ccccc3)CC2)cc1S(=O)(=O)N1CCCC1	-3.9	2.2	-2.1	-17.6	9.7	0.1
COc1ccc(CNC(=O)CCS(=O)(=O)c2ccc3c(c2)oc(=O)n3C)cc1	0.0	2.4	-2.5	-2.4	8.6	-0.1
c1coc(-c2nc(-c3ccco3)c(-c3ccco3)nc2-c2ccco2)c1	-36.1	-68.6	-11.9	106.8*	-11.8	-0.1
COc1cccc(-c2noc(CCC(=O)NCCc3ccccc3)n2)c1	3.0	0.5	8.4	-4.9	15.4	-0.1
COc1ccc2cc(C(=O)N/N=C/c3sc4ccccc4c3O)ccc2c1	109.2*	/	-17.5	-134.8	64.5*	-0.2
O=C(Nc1ccc(OC(F)(F)F)cc1)Nc1cccc([N+](=O)[O-])c1	-6.8	31.1*	-9.6	6.9	0.7	-0.1
CSc1nc(C)cc(OCC(=O)N/N=C/c2ccccc2O)n1	3.5	/	-9.1	-3.5	49.2*	-0.3
CCOC(=O)/C(=C/C=C1\Sc2cc(C)c(C)cc2N1CC)C(C)=O	160.2*	10.3	/	-208.6	3.3	/
O=c1cc[nH]c2c1ccc1c(=O)cc[nH]c12	5.4	-134.6	6.9	-15.9	73.9*	-0.1
O=C(CCNC(=O)c1ccccc1Cl)NN=Cc1ccc(O)cc1	/	0.6	/	/	/	/
